Bioassay records: PubChem BioAssay, several laboratories
m5-HT2A agonist: mouse HTR2A agonism via beta-arrestin recruitment; activation, % at 7.6 µM; P35363; CHO-K1 mHTR2A beta-arrestin complementation, luminescence; percent of 30 µM serotonin response; AID 624169; 360,000 tested, 0.66% active;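 active = activation above a run cutoff, the mean activation of all tested compounds plus 3 SD, cut at about 14% in these data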;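 note: 0% = plate median of compound wells and 100% = 30 µM serotonin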
Tb MetRS inh: Trypanosoma brucei MetRS inhibition; inhibition, % at 11.9 µM; purified T. brucei MetRS, ATP depletion, Kinase-Glo luminescence; 360,000 tested, 0.4% active;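 active = inhibition above a per-plate cutoff of the control wells' mean inhibition plus 3 SD, cut at about 5.5% in these data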;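 note: 0% = DMSO wells median and 100% = median of wells with control inhibitor compound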
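Dosing: 11.9 µM compound single dose, 0.9% DMSO; Assay system: purified T. brucei MetRS enzyme; Measured by: Kinase-Glo luciferase luminescence reporting remaining unconsumed ATP; Schedule: 15 min plus 2 h at 25 °C.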
bovine MsrA act: activates bovine MsrA enzyme | AID 602163 | purified bovine MsrA, absorbance read-out | activation, % at 10.6 µM | 360,000 tested, 0.3% active; in the data active = activation above about 7.5%;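 note: 0% = vehicle and 100% = reference activator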
MsrA inh: bovine MsrA inhibition; purified bovine MsrA, absorbance read-out; inhibition, % at 15.5 µM; 360,000 tested, 0.75% active; AID 651718; in the data active = inhibition above about 4.5%;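 note: 0% = vehicle wells with enzyme and 100% = reference inhibitor wells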
AHR activator: activators of human aryl hydrocarbon receptor. P35869. AHR-responsive luciferase reporter cells, luminescence. activation, % at 5 µM. 320,000 tested, 2.5% active. AID 2796; in the data active = activation above about 47%;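 note: 0% = vehicle wells and 100% = reference agonist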
Target sequence (P35869 whole entry, looked up): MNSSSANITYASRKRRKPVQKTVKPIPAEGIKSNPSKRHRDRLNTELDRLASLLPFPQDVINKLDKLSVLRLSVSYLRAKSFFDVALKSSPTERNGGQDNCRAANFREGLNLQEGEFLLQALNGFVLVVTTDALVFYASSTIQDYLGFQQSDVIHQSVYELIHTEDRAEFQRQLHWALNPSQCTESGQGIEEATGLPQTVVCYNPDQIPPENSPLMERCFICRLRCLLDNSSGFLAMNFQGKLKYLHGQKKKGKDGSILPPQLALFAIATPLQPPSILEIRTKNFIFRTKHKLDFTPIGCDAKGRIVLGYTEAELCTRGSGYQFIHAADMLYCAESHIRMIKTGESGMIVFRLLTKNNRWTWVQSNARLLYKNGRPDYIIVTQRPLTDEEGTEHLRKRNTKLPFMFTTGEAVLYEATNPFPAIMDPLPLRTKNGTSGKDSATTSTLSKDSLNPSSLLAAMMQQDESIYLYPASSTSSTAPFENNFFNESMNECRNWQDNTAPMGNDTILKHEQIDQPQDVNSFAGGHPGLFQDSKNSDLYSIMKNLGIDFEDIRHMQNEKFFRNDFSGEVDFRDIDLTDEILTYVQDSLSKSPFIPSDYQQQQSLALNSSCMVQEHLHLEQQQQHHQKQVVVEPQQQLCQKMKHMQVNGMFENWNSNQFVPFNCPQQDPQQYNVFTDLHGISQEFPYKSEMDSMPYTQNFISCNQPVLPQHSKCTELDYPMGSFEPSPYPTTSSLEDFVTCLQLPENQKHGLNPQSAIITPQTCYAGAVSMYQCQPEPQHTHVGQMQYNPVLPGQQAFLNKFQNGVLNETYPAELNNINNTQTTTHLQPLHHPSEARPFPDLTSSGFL
AI-2 QS mod: modulators of Vibrio harveyi AI-2 quorum sensing system; Vibrio harveyi JMH597 AI-2 luminescence/OD600 ratio, 9 h; active compounds read low; strain lacks LuxN and CqsS sensors; 0 = neutral-control median; 300,000 tested, 0.4% active; activity change, % at 7.5 µM; in the data active = activity change below about -75%, passing the limit was not always enough;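 note: luminescence divided by OD600 gain over 9 h not by final OD600 alone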
Numbers without * were called inactive; nt = not tested or not shown. Shown are actives, neighbours in structure and some others; about 4.4% of the full set was active somewhere.

SMILES | m5-HT2A agonist | Tb MetRS inh | bovine MsrA act | MsrA inh | AHR activator | AI-2 QS mod
Cn1c2ccccc2c2cc(C(=O)NNS(=O)(=O)c3ccc(F)cc3)sc21 | 4 | 0 | -6 | 1 | 77* | 5
O=C1COc2ccc(N3C(=O)C=CC3=O)cc2N1 | nt | nt | nt | nt | 0 | -81*
COc1ccc(C(=O)NCc2nnc(SCC(=O)N3CCCC3)o2)cc1 | 0 | 1 | 2 | 0 | -1 | 10
Cc1cc(C)nc(Nc2nc(-c3ccccc3)cs2)n1 | -2 | 0 | -4 | 0 | 75* | 11
Brc1ccc(N=Cc2ccccn2)cc1 | -2 | 0 | -5 | -1 | 55* | 1
N#Cc1cnn2c(C(F)(F)F)cc(-c3ccccc3)nc12 | -4 | -1 | -2 | 1 | 60* | -1
COc1ccc2c(c1)c(C(=O)N/N=C/c1cccc(O)c1)c(C)n2C | -3 | 0 | -3 | 2 | 6 | 11
COc1ccc(C(=O)/C=C2\NCC3c4ccccc4CCN3C2=O)cc1 (centres undefined) | -3 | -1 | -6 | 1 | 89* | 20
Cc1ccc(S(=O)(=O)NC(=O)C2(C)CCN2C(=O)C2CCCCC2)nc1 (centres undefined) | 3 | 0 | -4 | 0 | nt | nt
O=C(Nc1c(C(=O)N2CCOCC2)cnn1-c1ccccc1)c1ccc(F)cc1 | 15* | 0 | -6 | 0 | -2 | 26
CCN(C(=O)COC(=O)c1ccc(C=O)cc1)c1c(N)n(Cc2ccccc2)c(=O)[nH]c1=O | 3 | 0 | -3 | 1 | -2 | nt
CCc1ccc(NC(=O)CSc2nnnn2-c2cccnc2)cc1 | 6 | 0 | -5 | 1 | 63* | 29
COc1cccc(C2=Nn3c(nnc3-c3ccccc3O)SC2)c1 | -3 | 0 | -5 | 1 | 58* | 8
COc1ccccc1OCC#CCn1ccnc1 | -2 | 0 | 1 | -1 | 60* | 13
Cc1cc(Br)c2nc(-c3ccc(Cl)cc3)c(Cc3cccc(Cl)c3)n2c1 | nt | nt | nt | 0 | nt | nt
CC(C)(C)c1ccc(S(=O)(=O)/N=C2\C=C(NS(=O)(=O)c3ccccc3)C(=O)c3ccccc32)cc1 | 7 | 0 | 0 | 0 | 54* | 99
CCCNC(=O)c1c[nH]c2ccc(S(=O)(=O)N(C)c3ccc(OCC)cc3)cc2c1=O | nt | nt | nt | -2 | 54* | 17
COc1cc(OC)c(OC)cc1C#N | 1 | 0 | 1 | 0 | 2 | 27
Cc1[nH]c2ccccc2c1/C=N/NC(=O)c1cccc(Br)c1 | -8 | -1 | -1 | nt | 68* | 25
Cc1ccc(C2=NN3C(C2)c2ccccc2OC32C(=O)Nc3ccccc32)cc1 (centres undefined) | 1 | 0 | -3 | 0 | 47* | 23
CC(C)CNC(=O)[C@H](Cc1ccccc1)NC(=O)c1cccs1 | -2 | 0 | 1 | 1 | 0 | 5
Cn1ccnc1SCC(=O)Nc1sccc1C#N | -3 | -1 | -7 | 0 | 51* | 17
O=C(O)CCSC1CC(=O)N(c2ccccc2)C1=O (centres undefined) | 6 | 0 | 0 | 0 | 7 | 11
CCOc1ccc(N(C)S(=O)(=O)c2ccc3[nH]cc(C(=O)NCCCOC)c(=O)c3c2)cc1 | -3 | -1 | -10 | 0 | 48* | 28
Clc1ccc(Nc2nc3cccnc3s2)cc1 | 0 | -1 | -4 | 0 | 53* | 12
SMILES | m5-HT2A agonist | Tb MetRS inh | bovine MsrA act | MsrA inh | AHR activator | AI-2 QS mod
COc1ccccc1CCN1CCCC(CN(C)C(=O)c2ccoc2)C1 (centres undefined) | -11 | 0 | -1 | 1 | 3 | 14
CC(Oc1cc2oc(=O)c3c(c2cc1Cl)CCC3)C(=O)NCCCN1CCCC1=O (centres undefined) | -3 | 0 | -1 | 2 | 1 | -2
CC1Nc2ncnc(N3CCN(c4ccccn4)CC3)c2N(Cc2ccccc2)C1=O (centres undefined) | -20 | 0 | 3 | -1 | 12 | 5
O=C(/C=C/c1ccc2c(c1)OCO2)N1CCOCC1 | 2 | 0 | -4 | 3 | 55* | 16
Cc1cc(C)nc(/N=C(\N)N2CCc3ccccc32)n1 | 2 | 0 | -3 | 0 | 54* | 20
Cc1ccc(C2=N/C(=C\c3cccc(F)c3)C(=O)O2)cc1 | 6 | -1 | -5 | 0 | -1 | 1
CC1CCCN(S(=O)(=O)c2ccc(NC(=O)[C@@H]3CCCN3C(=O)c3cccs3)cc2)C1 (some centres undefined) | 0 | 0 | -2 | 0 | 0 | nt
CC(C)N1CCc2c(sc(NC(=O)c3ccc([N+](=O)[O-])o3)c2C(N)=O)C1 | -10 | 0 | 1 | 1 | 5 | -90*
